The results in this text go back to ChEMBL document CHEMBL5331127, “Discovery of ARD-2051 as a Potent and Orally Efficacious Proteolysis Targeting Chimera (PROTAC) Degrader of Androgen Receptor for the Treatment of Advanced Prostate Cancer” (J Med Chem, 2023).

Calls of active or inactive are those of the source. The calls are words filed in the database; no cut-off is given here.

For one data set, the target named is Cytochrome P450 3A4 (Homo sapiens, UniProt P08684). The data set is described as follows: Inhibition of CYP3A4 in human liver microsomes using […] as substrate preincubated for 5 mins followed by NADPH addition and measured after 5 mins by LC/MS analysis. The data set is classed as ADME, Microsome.
Chain of Cytochrome P450 3A4 (P08684 whole entry): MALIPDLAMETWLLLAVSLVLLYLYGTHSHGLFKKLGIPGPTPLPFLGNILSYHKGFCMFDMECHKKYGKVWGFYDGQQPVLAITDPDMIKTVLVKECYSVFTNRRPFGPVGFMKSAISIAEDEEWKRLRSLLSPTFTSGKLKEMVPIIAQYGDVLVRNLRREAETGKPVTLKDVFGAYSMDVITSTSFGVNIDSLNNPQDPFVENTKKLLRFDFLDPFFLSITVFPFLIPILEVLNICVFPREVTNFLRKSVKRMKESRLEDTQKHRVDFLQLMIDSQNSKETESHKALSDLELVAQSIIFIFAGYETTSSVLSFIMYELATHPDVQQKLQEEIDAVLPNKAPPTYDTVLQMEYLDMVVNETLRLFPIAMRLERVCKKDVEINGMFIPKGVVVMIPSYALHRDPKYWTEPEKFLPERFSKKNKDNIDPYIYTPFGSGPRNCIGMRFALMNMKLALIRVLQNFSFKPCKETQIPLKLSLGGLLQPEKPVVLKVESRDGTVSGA
The nature of data set [1]: Half life in Sprague-Dawley rat at 10 mg/kg, po measured up to 24 hrs by LC-MS/MS analysis. It counts as ADME, organism-based. To be noted: in vivo. In outline:
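Male SD rats given a single oral dose of 10 mg/kg in 5% DMSO + 10% Solutol + 85% saline.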

The next data set has as its target T1, Cytochrome P450 2B6 (Homo sapiens, UniProt P20813).
T1 sequence (P20813 whole entry): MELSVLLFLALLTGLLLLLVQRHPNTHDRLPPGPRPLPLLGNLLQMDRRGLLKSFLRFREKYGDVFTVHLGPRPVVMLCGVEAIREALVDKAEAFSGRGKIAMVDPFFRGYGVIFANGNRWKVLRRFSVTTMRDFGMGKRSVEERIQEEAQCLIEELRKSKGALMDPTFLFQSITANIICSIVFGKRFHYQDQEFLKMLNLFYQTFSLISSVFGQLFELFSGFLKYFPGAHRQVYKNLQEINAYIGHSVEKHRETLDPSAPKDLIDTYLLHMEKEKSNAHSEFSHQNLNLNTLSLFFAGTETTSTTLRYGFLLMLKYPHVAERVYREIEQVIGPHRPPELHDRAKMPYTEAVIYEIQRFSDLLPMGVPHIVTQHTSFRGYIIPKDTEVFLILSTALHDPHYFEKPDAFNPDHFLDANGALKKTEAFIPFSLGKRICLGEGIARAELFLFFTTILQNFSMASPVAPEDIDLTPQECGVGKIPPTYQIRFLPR
In words: Inhibition of CYP2B6 in human liver microsomes preincubated for 5 mins followed by NADPH addition and measured after 10 mins by LC/MS analysis. The data set is classed as ADME, Microsome.

A further data set relates to VCaP. The data set is described as follows: Induction of androgen receptor degradation in human VCaP cells at 100 nM pretreated with ARi-12 for 2 hrs followed by compound addition and 3 hrs by Western blot analysis. The data set is classed as functional, cell-based. To be noted: time 5.0 hrs. In outline:
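LNCaP or VCaP cells pretreated 2 h with DMSO, ARi-12 (10 μM), thalidomide (10 μM), MG-132 (3 μM) or MLN4924 (0.5 μM), then given degrader at 100 nM for 3 h. AR measured by Western blot with GAPDH as loading control.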

Another data set concerns Mus musculus. The data set is described as follows: In vivo induction of androgen receptor degradation in human VCaP cells xenografted in CB17 SCID mouse assessed as reduction in KLK3 mRNA level at 12.5 mg/kg, po measured after 6 to 24 hrs by qRT-PCR analysis. It counts as functional, organism-based. To be noted: time 6-24 hrs.
Data set [2] is described as follows: AUC(0 to t) in ICR mouse at 2 mg/kg, iv measured upto 24 hrs by LC-MS/MS analysis. It counts as ADME, organism-based. Also on record: time < 24 hrs, dose 2 mg/kg, route iv. Particulars: in vivo. An outline of the steps: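 Male ICR mice (2 mg/kg), male SD rats (1 mg/kg) or male Beagle dogs (1 mg/kg) given a single intravenous dose in 10% PEG400 + 90% PBS adjusted to pH 8.0 with NaOH.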

With `C[C@H]1CC2(CCN(c3ccc(C(=O)N4CCN(C5CN(c6ccc7c(c6)C(=O)N(C6CCC(=O)NC6=O)C7=O)C5)CC4)cc3)CC2)CN1c1ccc(C#N)c(Cl)c1` (stereo partly specified), the IC50 at Cytochrome P450 3A4 and against Cytochrome P450 2B6 was greater than 10 µM throughout. In data set [1], this compound displayed a t1/2 of 3.9 h. Further, the result with VCaP was inactive. The outcome in the data set with Mus musculus was Active. In data set [2], this compound gave an AUCt of 8850 ng·h/mL.
